Assay: S. cerevisiae growth inhibition in restrictive medium, OD615, pilot screen, restrictive growth control, yeast lifespan reduction project (AID 706);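 note: modified DeaD lifespan yeast strain shifted to restrictive glucose medium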
Details: OD615, 48 h, at 10 µM, hits give high values;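 active = growth inhibition above a set limit, 3 SD over mean compound inhibition, in both replicates (cut at about 43% in these data); inconclusive = above the limit in only one replicate; inactive = at or below the limit in both replicates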
Method in brief: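 Material: modified S. cerevisiae; Medium: glucose-based CSMM-D restrictive medium; Compound dosing: one concentration, 10 µM final, 0.25% DMSO; Incubation: 48 h compound exposure at 30 °C; Measured by: OD615.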

Growth inhibition, inactive:
COCCNC(=O)c1cc(-c2cccs2)on1 2.31%
CC(C)c1nnc(NC(=O)C2CCCCC2)s1 0.755%
Cc1nc2ccc(S(=O)(=O)NC(C(=O)Nc3nccs3)C(C)C)cc2s1 (stereo not given) 2.78%
O=C(Cn1c(=O)[nH]c2ccsc2c1=O)NC1CCCCCC1 -17.4%
CCCCN(C)Cc1c(O)ccc2c(-c3ccccc3)cc(=O)oc12 2.96%
O=C(CN1CCN(Cc2ccccc2F)C1=O)NCc1cccnc1 6.51%
O=c1c2ccccc2nc2n1CCN2 -1.61%
O=C(CSc1nnc(Cn2c(=O)sc3ccccc32)n1-c1ccccc1)Nc1nccs1 27.2%
Cc1ccc(-n2nc(C)c3cc(C(=O)O)sc32)cc1 21.7%
CCOC(=O)c1oc2c(CN3CCN(C)CC3)c(O)ccc2c(=O)c1-c1ccccc1OC -15.5%
CCCCn1c(NCc2ccccc2O)nc2ccccc21 -11.8%
Cc1cc2ncc(-c3ccc(Cl)cc3)c(N)n2n1 -0.665%
CC1(C(=O)NC2CCCCC2)CCC(=O)N1Cc1cccs1 (stereo not given) -15.9%
CCc1cc(=O)n2[nH]c(C)c(-c3ccccc3OC)c2n1 0.365%
Cc1nnc(SCCn2c(N3CCC(Cc4ccccc4)CC3)nc3c2c(=O)[nH]c(=O)n3C)s1 5.62%
O=C(C1CCCN(S(=O)(=O)c2cccnc2)C1)N1CCn2c1nc1ccccc12 (stereo not given) 4.04%
CCOC(=O)c1ccc(NC(=O)Cn2cc3c(n2)CCC(C)C3)cc1 (stereo not given) 5.5%
Cc1cc(C)cc(N(CC(=O)Nc2cccc(C)n2)S(=O)(=O)c2c(C)noc2C)c1 -11.5%
COc1ccc(-c2nnc(SCC(=O)N3CCOCC3)o2)cc1OC -3.02%
Cc1c(C(=O)OCc2ccccc2)[nH]c2c1C(=O)CC(c1ccco1)C2 (stereo not given) -7.56%
CCCn1cc(SCC(N)=O)c2ccccc21 -15.9%
CC1CCCCN1CCNC(=O)C1CCN(S(=O)(=O)c2cccc3cccnc23)CC1 (stereo not given) -2.71%
Cc1onc(-c2ccccc2Cl)c1C(=O)N1CCc2ccccc21 -8.1%
O=C(c1ccc(CNc2c(N3CCCC3)c(=O)c2=O)cc1)N1CCc2ccccc2C1 -0.375%
Cc1cccc(-n2ncc3c(NCc4cccnc4)ncnc32)c1 -8.12%
COc1cccc2cc(C(=O)OC3CCN(C)CC3)c(=O)oc12 -8.68%
CCOc1ccccc1NC(=O)CC1Nc2cc(C)c(C)cc2NC1=O (stereo not given) -12.1%
COC(=O)C(C)Sc1nnc2n(-c3cccc(C)c3)c(=O)c3c4c(sc3n12)CCCC4 (stereo not given) 16.4%
Cc1c(NC(=O)C2CCCCN2S(=O)(=O)c2ccc(Cl)cc2)c(=O)n(-c2ccccc2)n1C (stereo not given) -1.4%
CCC(=O)c1cc(F)c(N2CCN(C(=O)c3ccco3)CC2)cc1C -0.62%
Cc1cccc(C2CC(c3ccccc3)Nc3nc(N)nn32)c1 (stereo not given) 3.52%
Cc1ccc(C)c(NC(=O)CSc2nnc(-c3ccccc3)o2)c1 -0.695%
CCCCN(CC)CCNC(=O)c1cc2c(C)nc3ccccc3c2o1 1.23%
O=C(Nc1ccccc1)C1=C(O)CC(c2ccoc2)CC1=Nc1ccccc1 (stereo not given) -4.9%
COc1ccc(OCc2nc(C#N)c(N3CCN(c4ccc(OC)cc4)CC3)o2)cc1 -1.77%
CCOc1cccc(OCCCCn2ccnc2)c1 -16.8%
COc1ccc(OC)c(C2CC(=O)NC(SC)=C2C#N)c1 (stereo not given) -5.61%
Cc1cc(NC(=O)c2cccc(S(=O)(=O)N3CC(c4ccccc4)CC3=O)c2)no1 (stereo not given) -8.59%
O=C(Cn1nc(Cc2ccncc2)c2ccccc2c1=O)N1CCN(C(=O)c2ccco2)CC1 9.88%
COC(=O)c1sc(NC(=O)COc2ccccc2OC)nc1C -0.995%

Reference: PubChem BioAssay
